System: MS2 coat protein
Test: apparent Kd, MS2 coat protein; higher = weaker binding; RNA-MaP array; FMN 200 µM where present
How it was run: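 SNAP-549-labelled MS2 coat protein, doubled from 0.7 or 1.5 nM to 3 µM, was titrated over designs transcribed by stalled E. coli RNA polymerase on Illumina sequencing-chip clusters. Titrations were run without and then with constant ligand in 100 mM Tris-HCl pH 7.5, 80 mM KCl, 4 mM MgCl2, BSA, DTT, yeast tRNA and Tween-20. The apparent Kd is the median of filtered per-cluster fits to green signal normalised to red-channel RNA signal and control-cluster median Fmax.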

[1] = designed as: ON switch for flavin mononucleotide, no ligand
[2] = ligand present: flavin mononucleotide, designed as: ON switch for flavin mononucleotide
[3] = designed as: OFF switch for flavin mononucleotide, no ligand
[4] = ligand present: flavin mononucleotide, designed as: OFF switch for flavin mononucleotide

| Sequence | apparent Kd [1] | apparent Kd [2] | apparent Kd [3] | apparent Kd [4] |
| --- | --- | --- | --- | --- |
| AAGAAAGAAACGCAGGAUAUGCAAAACAAAACAUGAGGAUCACCCAUGUCUUACUUACAAACAAAGCAGAAGGGCGAAAGAAAGAA | 20.1 nM | 13.2 nM | – | – |
| GUAGCUAUCGGAGGAUAUUCAUACCGGAAACGGACAUGAGGAUCACCCAUGUGGCGAAAGACUUGGGAGAAGGCCGAUAGCUAC | 183 nM | 35.5 nM | – | – |
| UUUCUCGUUGUGAGGAUAUCGUUUUUGUUUUGGAUCGAGAAGGCACAUGAGGAUCACCCAUGUUUGUUGUGGUU | – | – | 119 nM | 87.7 nM |
| AUCAGCUCGUCAGGAUAUACGUCACUGCGUCAGCAGUGUGGUAAGAUCACAUGAGGAUCACCCAUGUAGAAGGGAGGAGCUGAU | – | – | 15 nM | 438 nM |
| CUGAUGUUAGGAUAUCAGGCUGCGCGCGAAGGCGGACGGCAUGAGAAGGAACAUGAGGAUCACCCAUGUGACGA | – | – | 32.6 nM | 103 nM |
| UUUAUUUCGGCAGGAUAUACAUGUAUAUAUAUUUCUUUAUAUCUUAUUACAUGAGGAUCACCCAUGUAGAAGGGCCUUCUUCUC | – | – | 55.1 nM | 49.2 nM |
| ACUGUUUGAUUCCUCUUAUACAUGAGGAUCACCCAUGUUAUCGAGGAUAUGCAUUAGAGUGUUUAGCAGAAGGCGAUGUAAUUC | – | – | 5.89 nM | 12.9 nM |
| CUGAUGUUAGGAUAUCAGGUCGCGCGCGAAGGCGCGCAGCAUGAGAAGGAACAUGAGGAUCACCCAUGUGACGA | – | – | 22.4 nM | 60.5 nM |
| CAGCAAAGGUAGAAGGCAGUACUGAUACAGUACUGAGGAUAUACAUGAGGAUCACCCAUGUUCUUCAGCUGGAAAUAAAUAAAA | – | – | 8.98 nM | 134 nM |
| CGAGCUGCUGUGAGGAUAUACCUAUGGGUGCGUGGGUAGAAGGCACAUGAGGAUCACCCAUGUCCUGCAGCUCG | – | – | 255 nM | 344 nM |
| AAAAAACAUGAGGAUCACCCAUGUGAGGAUAUGAUGCGAAUAAAGAAAGAAGAAAGCAUCAGAAGGCACAUAUG | – | – | 86.6 nM | 254 nM |
| GAGAUGUGAGGAUAUCUAGACCGCGGAAGAGCUGCGGUCCGAGAGAAGGCACAUGAGGAUCACCCAUGUGAUGA | – | – | 46.2 nM | 145 nM |
| GGUGGACAUGAGGAUCACCCAUGUGAGGAUAUCGGCUAUCUUAUCGCUGUCGGUUGCUCGAGAAGGCACAUUGU | – | – | 76.7 nM | 195 nM |
| GAGUAGAUAGCAGGAUAUCUAUUUCCUACAUGAGGAUCACCCAUGUAGAUGAUCACCCAUGUAAAGGAGAAGGGCUAUCUAUUC | 355 nM | 160 nM | – | – |
| CGAUAGGACAGAGGAUAUACACAUGAGGAUCACCCAUGUGAUUACAACGCUUAAGCUUCAAACAUGUAGAAGGCUGUCCUAUCG | – | – | 10.8 nM | 19.4 nM |
| GCCAGCUCGUGAGGAUAUACAACACUGCUUCGGCAGUGUAUUAAGAUCACAUGAGGAUCACCCAUGUAGAAGGCACGAGCUGAU | – | – | 13.8 nM | 261 nM |
| GGGUACAUCGGAGGAUAUCAUGUAAAUACAUGAGGAUCACCCAUGUCGAUGGAGACAUCGGAGUUUGAGAAGGCCGAUGUACCG | 150 nM | 6.58 nM | – | – |
| GGCGGUUUACAAGGAUAUUAGAAACAGACCAAAUAAGAAGGUGUUAUCUGGCAAUGCGAAAGCAGACAUGAGGAUCACCCAUGU | 58.3 nM | 57.1 nM | – | – |
| UUUUCUACUGAGGAUAUUAUAUUACCCGACUGAUAAGAAGGCAGUACAUGAGGAUCACCCAUGUGGGUAGCCAU | – | – | 21.8 nM | 31 nM |
| ACCUUACUGGUCAGGAUAUACAGUCUUGGGUGGGUGUAGAAGGGACAUGAGGAUCACCCAUGUAGGUUGCAGCA | – | – | 129 nM | 126 nM |
| UUCUUUCCUCAUGUACAUGAGGAACAUGAGGAUCACCCAUGUAGAAGGAUUUCAAUUAAAUUAAAAUAGGAUAUACAUCUAUUU | – | – | 10.4 nM | 9.34 nM |
| ACAUGAGGAUCUCCCAUGUAAAAUUAGGAUAUAUGACUGCACAUGAGGAUCACCCAUGUUUUACCGUAGAAGGGAUAAAUAAUU | 867 nM | 855 nM | – | – |
| GUAGAGUAAGGAUAUUGUGAAUAGGAUAGAAUGGUUAGAAACAAGAAGGUACAUGAGGAUCACCCAUGUAAUGU | – | – | 22.1 nM | 19.8 nM |
| AUAGCAUACCGAGGAUAUUCAUAUAAUAAAUAAACAUGAGGAUCACCCAUGUGGCGAAAGCCUAGGGAGAAGGCGGAAUGCUAA | 218 nM | 23.3 nM | – | – |
| UAUAUGUCAGGAUAUUAGUUGAGGUGGAAUUUAGCCUCUGCUGAGAAGGGACAUGAGGAUCACCCAUGUUCCUC | – | – | 21.9 nM | 200 nM |
| GACUUGGCUACAUGAGGAUCACCCAUGUUUGACUGGAUCAAUUAGGAUAUAGUGAUAUGCAACAAUUAGAAGGGAUGUUUACGG | 56.6 nM | 45.2 nM | – | – |
| GUAUCAUACCAAGGAUAUUUAGGACUUGGAUAGACAUGAGGAUCACCCAUGUGGCGUUAGUCACGGGAGAAGGUGGUAUGAUAC | 103 nM | 20.7 nM | – | – |
| UUUAUGGGACAGAAGGGCAAUUUCUUUAAUUAUUAUUUAAAACAUCAUUGCAGGAUAUGUAUAACAUGAGGAUCACCCAUGUAC | 36.2 nM | 12.2 nM | – | – |

| Sequence | apparent Kd [1] | apparent Kd [2] | apparent Kd [3] | apparent Kd [4] |
| --- | --- | --- | --- | --- |
| AGUUAAUAUCGAGGAUAUGUCUAGACACAUGAGGAUCACCCAUGUAUGUGUAUAGAAGGCAAAAUUAACAGCAUGUUACAUGCA | 30.6 nM | 24.9 nM | – | – |
| GUGCCGAACCUAGGAUAUCUUAUCGGGUUCCGCCGUGGCUUAGCGACAUGAGGAUCACCCAUGUAAGAGAAGGAGGUGGCGGAG | – | – | 128 nM | 135 nM |
| CCACGAGACUAAGGAUAUGGAGUGUCAACAUAAAACAUGAGGAUCACCCAUGUAAAGAGUACGAUUCAGAAGGUAGAGACGUGG | 38.3 nM | 23.7 nM | – | – |
| AGUUAAUAUCGAGGAUAUCCUCAUCUACAUGAGGAUCACCCAUGUAAACAUGGAGAAGGCGAUAUUAACAGCAUGUUACAUGCA | 259 nM | 14.9 nM | – | – |
| GUGCGAGUGCCACAGGAUAUACGUGGAUCGACAUGAGGAUCACCCAUGUAUAUCCUAAUAAUUGCGUAGAAGGGUGGUCAGUCGG | 786 nM | 289 nM | – | – |
| AGUCCUGAUGUUAGGAUAUGCAACUAGCCAUUGUAGCAGAAGGAACAUGAGGAUCACCCAUGUACAAAGACCCA | – | – | 30.1 nM | 55.4 nM |
| ACAUGAGGAUCACCCAUGUUGACAUAGGAUAUACAACAAUAGUUACAAUCAUGUACUAUUUGAUAGUAGAAGGAUGGAACAUGA | – | – | 15.2 nM | 25.8 nM |
| AUUUCGUCAGGAUAUCCUAGUAAUUGUUUCAUAUUUACAAAGGAGAAGGGACAUGAGGAUCACCCAUGUUUGUC | – | – | 24.7 nM | 23.1 nM |
| AGCAGACGAGGAUAUAGAUUUGUUGACAUGAGGAUCACCCAUGUGAUCGAUCUAUUAUAUUUAGAAGGUGUCUGCU | – | – | 12.9 nM | 13.5 nM |
| UGGUACUACGGAGGAUAUCAUGUAGAUACAUGAGGAUCACCCAUGUCGUACGAGAGUACGGAGAUUGAGAAGGCCGUAGUACCU | 30.5 nM | 15.1 nM | – | – |
| GUCAGCUCGUGAGGAUAUACAUGUGCUGGAAACAGCAUUAAAUAAUUCACAUGAGGAUCACCCAUGUAGAAGGCACGAGCUGAU | – | – | 16.8 nM | 33.8 nM |
| UUUUUUGUUGUGAGGAUAUCGUUGUUGUUGUGGAUCGAGAAGGCACAUGAGGAUCACCCAUGUUUGUUGUGGUU | – | – | 89.1 nM | 220 nM |
| CUUUCGUGAGGAUAUGUGGCUUCGAUCGUGAGAUCGAGGAAACAGAAGGCACAUGAGGAUCACCCAUGUUCCUC | – | – | 35.9 nM | 421 nM |
| UCCAAACCGUAGAAGGGUGACAUGAGGAUCACCCAUGUGCAGCAGCCGUGAACGGCCAUGCUGCCACAGGAUAUACGGAGGAGU | 28.9 nM | 67.3 nM | – | – |
| UUUACGAAAGUCGAACGAUGUAGCAGAAGGACAUGAGGAUCACCCAUGUCAGCUGUAACAGCCAUGUAGGAUAUGCUACAUCCC | – | – | 5.24 nM | 6.49 nM |
| AAACACAGACAUGAGGAUCACCCAUGUUAUGAAGAUACUGGGAGAAGGGCGAUUGCAAAGCAAUCGCAGGAUAUUCGUAUUGUG | 31.2 nM | 11 nM | – | – |
| AAAAUGUGUACAUGAGGAUCACCCAUGUAUCGACUCCAAAGCAAGGAUAUGAUCAUGGGAAUUGGUCAGAAGGUGCAGGGUCUG | 205 nM | 25.8 nM | – | – |
| AAUGGGCAGCAGAAGGCAUGUCAACGGACAUGAGGAUCACCCAUGUAGUAUAGCCGAAAGGCACAUGAGGAUAUGCUGCCCUAA | 19.4 nM | 5.14 nM | – | – |
| GGUACUCAAAGAGUACCAAUACGAACAUGAGGAUCACCCAUGUAGGAUAUGCUACUCAAAGAGUAGCAGAAGGACAUGUGCCUC | – | – | 418 nM | 38.5 nM |
| AAACUGCAUGUGAGGAUAUGCACCGGCUAAACCGGGCAGAAGGCACAUGAGGAUCACCCAUGUCAUCCUAUUGC | – | – | 9.41 nM | 18.4 nM |
| UUUUUUUUUAGAGGAUAUAUUGUGUGUUAUAUAAUAGAAGGCUAAACAAACAUGAGGAUCACCCAUGUUGUCCAUGUCGUCGGC | 15.3 nM | 20.7 nM | – | – |
| ACGGUUUACCAGAAGGACAUGAGGAUCACCCAUGUAGGAUAUGGGAAGUUGGUCUCCUUCAAAUAAGGCCCUCAGAGCUUCAAA | 446 nM | 31.2 nM | – | – |
| CAUGUGUAAGGAUAUGACAAUGGUAUCGAAAGAUACCAUUGUCAGAAGGUACAUGAGGAUCACCCAUGUGGAUC | – | – | 198 nM | 91 nM |
| UCUUUGUGAGGAUAUCAGUAGUAAAUAAAUAAAAUUACUACUGAGAAGGCACAUGAGGAUCACCCAUGUUCCUU | – | – | 12.1 nM | 24.4 nM |
| GGCUAGCCUCAAGGAUAUACGCUCUCAACAAAGAACCGACUACAUGAGGAUCACCCAUGUACCAUGUAGAAGGUGAGGUUAGCC | 906 nM | 58.1 nM | – | – |
| AAAACAUGAGGAUCACCCAUGUAAAGAACGGUUAAUAGAUGUGAGGAUAUACUAGAAUUUAGGUAGUAGAAGGCACUGGGUACA | 21.7 nM | 23.4 nM | – | – |
| CUCAUGUGAGGAUAUCAGUAGUAAAAAAAUAAAAUUACUACUGAGAAGGCACAUGAGGAUCACCCAUGUACCUU | – | – | 70.7 nM | 72 nM |

Reference: the EternaBench riboswitch data
